Bioassay records from PubChem.
NR2E3 ag-1: inhibitors of NR2E3-RetCOR corepressor binding, primary screen, NR2E3 agonist project, biochemical, TR-FRET, GST-NR2E3, biotin-RetCOR; Photoreceptor-specific nuclear receptor (Homo sapiens), Q9Y5X4; 1536-well; inhibition of corepressor binding, % at 4.78 µM; actives 0.12% (n = 320,000); AID 2300, 2010;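 active = percent inhibition above the cutoff of mean plus 3 SD of all tested compounds, set per screening campaign, cut at about 20% in these data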;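 also: 0% = DMSO wells and 100% = biotin wells as full block of FRET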
Target sequence (Q9Y5X4 whole entry, looked up): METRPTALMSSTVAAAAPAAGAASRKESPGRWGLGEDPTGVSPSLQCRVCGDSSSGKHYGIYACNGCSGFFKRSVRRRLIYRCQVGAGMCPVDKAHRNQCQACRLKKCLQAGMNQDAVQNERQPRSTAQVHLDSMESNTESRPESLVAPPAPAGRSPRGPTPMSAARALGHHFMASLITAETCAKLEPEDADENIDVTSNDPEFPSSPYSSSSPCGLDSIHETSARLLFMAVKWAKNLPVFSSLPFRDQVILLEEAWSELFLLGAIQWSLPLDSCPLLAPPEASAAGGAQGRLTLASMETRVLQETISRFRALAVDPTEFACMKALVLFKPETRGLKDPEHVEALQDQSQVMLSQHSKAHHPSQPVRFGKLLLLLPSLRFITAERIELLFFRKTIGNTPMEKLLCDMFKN
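System: GST-tagged NR2E3 plus biotinylated RetCOR corepressor; Buffer or medium: pH 7.5 Tris-based buffer; Probe or stimulus: RetCOR corepressor, biotinylated, 7 nM; Doses: compound at 4.8 µM, single dose; Schedule: 5 h incubation at 4 °C; Technique: time-resolved FRET; Evaluation: percent inhibition of TR-FRET ratio; Replication: one well per compound, singlicate testing.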
697 NFkB inh: inhibitors of PMA/ionomycin-induced NF-kB reporter, 697 cells, primary screen, B-cell NF-kB inhibitor project, cell-based, luminescence, uHTS | 697 B-cell NF-kB luciferase reporter, 16 h | inhibition, % at 4 µM | actives 0.33% (n = 330,000) | AID 435022, 2010; in the data active = inhibition above about 35%
GalR3 antag: GalR3 antagonists in HEK293 cells, primary screen, cell-based, fluorescence readout; actives 0.44% (n = 360,000); inhibition, % at 3 µM; AID 651719, 2012; HEK293 GalR3-CNG cAMP membrane potential fluorescence; galR3 body fused to GalR1 C-terminus;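 active = inhibition above the screen-wide average plus 3 SD, cut at about 13% in these data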;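 also: forskolin and galanin both at EC90 stimulate the cells; cAMP rise reported by CNG channel membrane potential dye signal; 0% = forskolin plus galanin with DMSO and 100% = forskolin alone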
Target sequence (O60755 1-299 limits assumed): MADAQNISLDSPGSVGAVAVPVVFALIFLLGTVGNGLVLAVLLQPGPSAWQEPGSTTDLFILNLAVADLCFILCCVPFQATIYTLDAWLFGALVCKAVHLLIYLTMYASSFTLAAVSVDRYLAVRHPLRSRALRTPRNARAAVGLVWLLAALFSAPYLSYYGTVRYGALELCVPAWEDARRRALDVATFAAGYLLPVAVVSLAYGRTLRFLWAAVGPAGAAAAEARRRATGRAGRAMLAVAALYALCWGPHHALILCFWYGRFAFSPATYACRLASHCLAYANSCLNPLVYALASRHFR
NR2E3 ag-2: NR2E3 agonists in two-hybrid cells, primary screen, cell-based, luminescence, CHO-S, Gal4-NCOR/VP16-NR2E3 | Photoreceptor-specific nuclear receptor (Homo sapiens), Q9Y5X4 | luciferase | inhibition of corepressor binding, % at 3.98 µM | actives 0.35% (n = 360,000) | AID 602229, 2012;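 active = inhibition above the mean of all tested compounds plus 3 SD, cut at about 70% in these data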;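 also: 0% = DMSO with NR2E3 transfected cells and 100% = cells lacking NR2E3 construct; higher means lower luciferase signal from less NR2E3 corepressor binding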
Jurkat NFkB inh: inhibitors of induced NF-kB luciferase reporter, primary screen, TCR NF-kB activation inhibitor project, cell-based, luminescence, uHTS; Jurkat, PMA/ionomycin-induced NF-kB luciferase reporter; inhibition, % at 4 µM; actives 0.53% (n = 330,000); AID 435003, 2010; in the data active = inhibition above about 50%
Gli-Sufu block: Gli-Sufu pathway antagonists, primary screen, luciferase luminescence, Sufu-KO-LIGHT cells, uHTS. Sufu-KO-LIGHT fibroblasts, Gli luciferase reporter luminescence. AID 588413, 2011. actives 0.74% (n = 340,000). inhibition, % at 5 µM;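 active = inhibition above about 55%, limit read from the data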;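 also: 0% = DMSO-treated cells and 100% = wells with medium but no cells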
GalR3 conf: GalR3 antagonist hit confirmation, cell-based, fluorescence, triplicate; shares compounds with GalR3 antag; HEK293 GalR3 CNG cAMP biosensor, membrane potential fluorescence; galR3 fused to GalR1 carboxy tail; challenged with forskolin and galanin at EC90; inhibition, % at 3 µM; actives 59% (n = 1,600); AID 652245, 2013;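 active = inhibition above the primary screen's cutoff, the mean inhibition of all screened compounds plus 3 SD, cut at about 13% in these data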;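 also: 0% = forskolin plus galanin and 100% = forskolin alone with DMSO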
CNG parental: nonspecific cAMP agonists in parental HEK-CNG cells, counter-screen for GalR3 antagonist project, cell-based, fluorescence, high throughput | actives 10% (n = 1,600) | activation, % at 3 µM | HEK293-CNG parental cells, cAMP membrane potential fluorescence; normalised: DMSO wells 0%, forskolin wells 100% | AID 652268, 2013 | shares compounds with GalR3 antag; in the data active = activation above about 1.3%
* = called active by the depositor. Shown are actives, neighbours in structure and some others; about 1.8% of the full set was active somewhere.

Results for CCOc1ccc2[nH]c3c(NCCCOC)ncnc3c2c1 ?
697 NFkB inh: -50; GalR3 antag: 2; NR2E3 ag-2: -48; Jurkat NFkB inh: -28; Gli-Sufu block: 1

Results for CCN(CC)CCC(c1ccc2c(c1)OCO2)c1c(O)cc(OC)cc1OC (stereo not drawn) ?
NR2E3 ag-1: 2; 697 NFkB inh: 19; GalR3 antag: -7; NR2E3 ag-2: 14; Jurkat NFkB inh: 6; Gli-Sufu block: -7

What do the screens show for `CC1=C(C(=O)NC2CCCc3c2cnn3-c2cc(F)cc(F)c2)OCCO1` (stereo not drawn)?
NR2E3 ag-1: -2; 697 NFkB inh: -5; GalR3 antag: -4; NR2E3 ag-2: 13; Jurkat NFkB inh: -3; Gli-Sufu block: 11

How did COc1ccc(C(=O)Nc2ccccc2C(=O)NC(Cc2ccc(O)cc2)C(=O)NNC(=O)c2ccccc2)cc1 (stereo not drawn) do in these assays?
NR2E3 ag-1: -3; 697 NFkB inh: -8; GalR3 antag: 13*; NR2E3 ag-2: -7; Jurkat NFkB inh: -9; Gli-Sufu block: -20; GalR3 conf: 6; CNG parental: 0

Results for Cc1onc(-c2ccccc2)c1C(=O)NC(=S)NNC(=O)c1ccc(O)cc1 ?
NR2E3 ag-1: -1; 697 NFkB inh: 4; NR2E3 ag-2: 33; Jurkat NFkB inh: 16; Gli-Sufu block: 3; GalR3 conf: 2; CNG parental: 0

How did COc1ccccc1NC(=O)CSc1nc2ccccc2c(=O)n1C do in these assays?
NR2E3 ag-1: 6; 697 NFkB inh: -50; GalR3 antag: -3; NR2E3 ag-2: 16; Jurkat NFkB inh: -6; Gli-Sufu block: 49

How did O=C(Nc1ccc2c(c1)OCCO2)NC1CCCCC1 do in these assays?
NR2E3 ag-1: -1; 697 NFkB inh: -96; NR2E3 ag-2: -126; Jurkat NFkB inh: -99; Gli-Sufu block: -1; GalR3 conf: 0; CNG parental: 1

How did COc1cc2ncnc(NCc3ccccc3F)c2cc1OC do in these assays?
NR2E3 ag-1: -1; 697 NFkB inh: 20; GalR3 antag: -8; NR2E3 ag-2: -12; Jurkat NFkB inh: -5; Gli-Sufu block: 5

Results for N=C1/C(=C\c2ccc(-c3cc(Cl)cc(Cl)c3)o2)C(=O)N=C2SC=C(c3ccccc3)N12 ?
NR2E3 ag-1: 3; 697 NFkB inh: -25; GalR3 antag: 13*; NR2E3 ag-2: -9; Jurkat NFkB inh: -21; Gli-Sufu block: 10; GalR3 conf: 5; CNG parental: 0

Results for COc1ccc(CNc2nc3ccccc3s2)cc1OC ?
NR2E3 ag-1: -1; 697 NFkB inh: -67; GalR3 antag: -11; NR2E3 ag-2: -84; Jurkat NFkB inh: -33; Gli-Sufu block: -30

What do the screens show for `Cc1ccc(Sc2sc(=O)n(C)c2S(=O)(=O)c2ccc(C)cc2)cc1`?
NR2E3 ag-1: -1; 697 NFkB inh: -9; GalR3 antag: 20*; NR2E3 ag-2: 15; Jurkat NFkB inh: 10; Gli-Sufu block: 1; GalR3 conf: 2; CNG parental: 0

What do the screens show for `Cc1ccc(C2C3=C(CC(C)(C)CC3=O)N=C3c4ccccc4C(=O)C32)cc1` (stereo not drawn)?
NR2E3 ag-1: 0; 697 NFkB inh: 18; GalR3 antag: 15*; NR2E3 ag-2: -27; Jurkat NFkB inh: 17; Gli-Sufu block: 6; GalR3 conf: 31*; CNG parental: 0

What do the screens show for `Cc1ccc[n+](C(C)C(=O)c2ccc(Cl)cc2)c1` (stereo not drawn)?
NR2E3 ag-1: -1; 697 NFkB inh: 1; GalR3 antag: -8; NR2E3 ag-2: -7; Jurkat NFkB inh: 1; Gli-Sufu block: -12

Results for Cc1ccccc1OCc1n(CC(=O)OC2CC(C)CCC2C(C)C)c2ccccc2[n+]1C (stereo not drawn) ?
NR2E3 ag-1: -1; 697 NFkB inh: -39; GalR3 antag: -4; NR2E3 ag-2: 12; Jurkat NFkB inh: 15; Gli-Sufu block: 50

What do the screens show for `O=C(CCC1CCCN(c2ncccn2)C1)NCc1ccc(F)c(F)c1` (stereo not drawn)?
NR2E3 ag-1: 1; 697 NFkB inh: -8; GalR3 antag: 38*; NR2E3 ag-2: -17; Jurkat NFkB inh: -4; Gli-Sufu block: -4; GalR3 conf: 8; CNG parental: 0

Results for Cc1cccc2sc(NS(=O)(=O)c3ccccc3)nc12 ?
NR2E3 ag-1: 4; 697 NFkB inh: -1; GalR3 antag: -2; NR2E3 ag-2: -3; Jurkat NFkB inh: -1; Gli-Sufu block: 5

What do the screens show for `NNC(=O)c1cc2c(N3CCC(Cc4ccccc4)CC3)ncnc2s1`?
NR2E3 ag-1: 2; 697 NFkB inh: -16; GalR3 antag: 29*; NR2E3 ag-2: 3; Jurkat NFkB inh: 16; Gli-Sufu block: 34; GalR3 conf: 21*; CNG parental: 1

What do the screens show for `Cc1nn(C(C)C(=O)NCc2cccs2)c(C)c1[N+](=O)[O-]` (stereo not drawn)?
NR2E3 ag-1: 4; 697 NFkB inh: 21; GalR3 antag: 3; NR2E3 ag-2: 5; Jurkat NFkB inh: 4; Gli-Sufu block: 6

Results for Fc1ccccc1CSc1nnc(-c2cccnc2)o1 ?
NR2E3 ag-1: -3; 697 NFkB inh: -67; GalR3 antag: -4; NR2E3 ag-2: -103; Jurkat NFkB inh: -80; Gli-Sufu block: -87

How did Cc1ccc2nc(N3CCN(C)CC3)c(C=O)c(=O)n2c1 do in these assays?
NR2E3 ag-1: 5; 697 NFkB inh: 11; GalR3 antag: -8; NR2E3 ag-2: -42; Jurkat NFkB inh: 5; Gli-Sufu block: 27

Results for COC(=O)[C@]12C[C@H](CC(=O)NCCC(C)C)C(=O)N(CCC3=CCCCC3)C1=C[C@H](C(C)(C)C)O[C@@H]2C ?
GalR3 antag: 5

Results for C=CCn1c(C)cc(C(=O)CN2C(=O)NC3(CCCc4ccccc43)C2=O)c1C (stereo not drawn) ?
NR2E3 ag-1: 1; 697 NFkB inh: -21; GalR3 antag: 2; NR2E3 ag-2: -25; Jurkat NFkB inh: -1; Gli-Sufu block: -18
